ChEMBL document CHEMBL4725282, “Discovery of a Conformationally Constrained Oxazolidinone with Improved Safety and Efficacy Profiles for the Treatment of Multidrug-Resistant Tuberculosis” (J Med Chem, 2020)

What was measured:
[1] = Toxicity in female Sprague-Dawley rat assessed as changes in neuropsychic symptoms at 50 to 450 mg/kg/day, po administered for 4 weeks followed by 2 week recovery period measured during last 24 hrs of recovery period; assay type: organism-based; settings: in vivo, 672 h, dose 50-450 mg/kg/day
Procedure, shortened: (§1)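 SD rats, 6-7 weeks old (96 in total), split into vehicle, 50, 150 and 450 mg/kg/day groups of 12 females and 12 males each, given oral doses once daily for 4 weeks, then 2 weeks of recovery. Mortality, body weight, food intake, eyes, urine and neuropsychic signs were observed. Organ and bone marrow histopathology was done on 8 rats per sex per group after the last dose and on the remaining 4 per sex after 14 days of recovery.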

[2] = Toxicity in female Sprague-Dawley rat assessed as mortality at 50 to 450 mg/kg/day, po administered for 4 weeks followed by 2 week recovery period; assay type: organism-based; settings: in vivo, 672 h, dose 50-450 mg/kg/day; procedure, shortened: as §1
[3] = Toxicity in male Sprague-Dawley rat assessed as histopathological changes at 50 to 450 mg/kg/day, po administered for 4 weeks followed by 2 week recovery period; assay type: organism-based; settings: in vivo, 672 h, dose 50-450 mg/kg/day
[4] = Toxicity in female Sprague-Dawley rat assessed as change in hemoglobin count at 150 mg/kg/day, po administered for 4 weeks followed by 2 week recovery period (Rvb =136 +/- 7 g/L); assay type: organism-based; settings: in vivo, 672 h
[5] = Apparent permeability in human Caco-2 cells at 50 uM after 1 hr by UPLC analysis; assay type: ADME, cell-based
Procedure, shortened: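 Caco-2 monolayers on Transwells, cultured 21 days, TEER required >500 Ω×cm². Compound at 50 μM added apically, 1 h at 37 °C. Transported compound quantified by UPLC. Papp = (dQ/dt)/(C0×A).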

[6] = Toxicity in female Sprague-Dawley rat assessed as change in mean platelet volume at 450 mg/kg/day, po administered for 4 weeks followed by 2 week recovery period (Rvb =7.1 +/- 0.5 fL); assay type: organism-based; settings: in vivo, 672 h
[7] = Toxicity in male Sprague-Dawley rat assessed as ophthalmic changes at 50 to 450 mg/kg/day, po administered for 4 weeks followed by 2 week recovery period measured within 7 days of post recover period; assay type: organism-based; settings: in vivo, 672 h, dose 50-450 mg/kg/day
[8] = Toxicity in male Sprague-Dawley rat assessed as change in reticulocyte level at 150 mg/kg/day, po administered for 4 weeks followed by 2 week recovery period (Rvb =2.48 +/- 0.34 %); assay type: organism-based; settings: in vivo, 672 h
[9] = Toxicity in female Sprague-Dawley rat assessed as change in white blood cell count at 50 mg/kg/day, po administered for 4 weeks followed by 2 week recovery period (Rvb =3.61 +/- 0.75 10^9/L); assay type: organism-based; settings: in vivo, 672 h
[10] = Toxicity in female Sprague-Dawley rat assessed as histopathological changes at 50 to 450 mg/kg/day, po administered for 4 weeks measured post last dose; assay type: organism-based; settings: in vivo, 672 h, dose 50-450 mg/kg/day; procedure, shortened: as §1
Cytochrome P450 1A2 = molecular target: T1, Cytochrome P450 1A2 (Homo sapiens, UniProt P05177); assay: Inhibition of CYP1A2 in human liver microsomes after 20 mins by LC-MS/MS analysis; assay type: ADME
T1 sequence (P05177 whole entry): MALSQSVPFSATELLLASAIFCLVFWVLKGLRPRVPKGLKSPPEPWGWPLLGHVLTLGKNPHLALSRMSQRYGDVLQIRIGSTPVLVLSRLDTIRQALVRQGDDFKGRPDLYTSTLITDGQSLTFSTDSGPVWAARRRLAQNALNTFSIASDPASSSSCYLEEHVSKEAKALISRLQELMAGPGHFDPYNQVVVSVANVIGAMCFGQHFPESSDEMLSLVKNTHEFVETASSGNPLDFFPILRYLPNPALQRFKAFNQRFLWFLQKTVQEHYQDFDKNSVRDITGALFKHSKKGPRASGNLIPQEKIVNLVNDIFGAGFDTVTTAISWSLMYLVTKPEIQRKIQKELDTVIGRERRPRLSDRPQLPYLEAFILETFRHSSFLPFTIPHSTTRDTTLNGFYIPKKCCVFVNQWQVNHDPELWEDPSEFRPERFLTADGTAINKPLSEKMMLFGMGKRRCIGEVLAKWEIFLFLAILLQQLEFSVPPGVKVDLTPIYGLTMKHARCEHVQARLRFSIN
Procedure, shortened: (§2)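 Human liver microsomes (0.2 mg/mL) in phosphate buffer, 20 min incubation with compound at 0.1-50 μM alongside isoform-specific substrates and a positive control. Substrate remaining monitored by LC-MS/MS at each concentration; IC50 derived.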

[11] = Toxicity in female Sprague-Dawley rat assessed as change in reticulocyte level at 450 mg/kg/day, po administered for 4 weeks followed by 2 week recovery period (Rvb =2.85 +/- 0.53 %); assay type: organism-based; settings: in vivo, 672 h
[12] = Toxicity in female Sprague-Dawley rat assessed as ophthalmic changes at 50 to 450 mg/kg/day, po administered for 4 weeks measured post last dose; assay type: organism-based; settings: in vivo, 672 h, dose 50-450 mg/kg/day; procedure, shortened: as §1
[13] = Toxicity in female Sprague-Dawley rat assessed as change in platelet count at 50 mg/kg/day, po administered for 4 weeks followed by 2 week recovery period (Rvb =1051 +/- 122 10^9/L); assay type: organism-based; settings: in vivo, 672 h
[14] = Toxicity in female Sprague-Dawley rat assessed as change in mean platelet volume at 150 mg/kg/day, po administered for 4 weeks followed by 2 week recovery period (Rvb =7.1 +/- 0.5 fL); assay type: organism-based; settings: in vivo, 672 h
[15] = Toxicity in male Sprague-Dawley rat assessed as change in lymphocyte level at 450 mg/kg/day, po administered for 4 weeks followed by 2 week recovery period (Rvb =77.4 +/- 3.7 %); assay type: organism-based; settings: in vivo, 672 h
[16] = Toxicity in male Sprague-Dawley rat assessed as change in reticulocyte level at 50 mg/kg/day, po administered for 4 weeks followed by 2 week recovery period (Rvb =2.48 +/- 0.34 %); assay type: organism-based; settings: in vivo, 672 h
[17] = Toxicity in male Sprague-Dawley rat assessed as abnormalities in urine at 50 to 450 mg/kg/day, po administered for 4 weeks followed by 2 week recovery period measured within last 7 days of recover period; assay type: organism-based; settings: in vivo, 672 h, dose 50-450 mg/kg/day; procedure, shortened: as §1
[18] = Toxicity in male Sprague-Dawley rat assessed as change in mean corpuscular volume at 150 mg/kg/day, po administered for 4 weeks followed by 2 week recovery period (Rvb =57.5 +/- 2.0 fL); assay type: organism-based; settings: in vivo, 672 h
Cytochrome P450 2D6 = Cytochrome P450 2D6 (Homo sapiens, UniProt P10635); assay: Inhibition of CYP2D6 in human liver microsomes after 20 mins by LC-MS/MS analysis; assay type: ADME; procedure, shortened: as §2
Cytochrome P450 2D6, sequence (P10635 whole entry): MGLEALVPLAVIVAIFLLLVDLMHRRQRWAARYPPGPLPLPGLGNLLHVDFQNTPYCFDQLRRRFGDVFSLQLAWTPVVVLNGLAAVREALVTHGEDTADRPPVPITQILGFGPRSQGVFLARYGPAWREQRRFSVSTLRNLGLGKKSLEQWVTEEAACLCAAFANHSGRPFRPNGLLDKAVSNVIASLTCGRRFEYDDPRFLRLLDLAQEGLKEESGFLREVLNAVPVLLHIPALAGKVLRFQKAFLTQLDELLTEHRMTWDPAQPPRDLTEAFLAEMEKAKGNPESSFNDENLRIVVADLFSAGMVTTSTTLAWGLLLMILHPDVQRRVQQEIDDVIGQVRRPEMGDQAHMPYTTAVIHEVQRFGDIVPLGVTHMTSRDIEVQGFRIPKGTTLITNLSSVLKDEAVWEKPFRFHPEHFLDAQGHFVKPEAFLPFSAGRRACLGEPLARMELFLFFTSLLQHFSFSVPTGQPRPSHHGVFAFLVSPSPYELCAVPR

[19] = Toxicity in male Sprague-Dawley rat assessed as change in hematocrit level at 150 mg/kg/day, po administered for 4 weeks followed by 2 week recovery period (Rvb =45.2 +/- 1.7 %); assay type: organism-based; settings: in vivo, 672 h
[20] = Toxicity in male Sprague-Dawley rat assessed as histopathological changes at 50 to 450 mg/kg/day, po administered for 4 weeks measured post last dose; assay type: organism-based; settings: in vivo, 672 h, dose 50-450 mg/kg/day
[21] = Half life in Beagle dog hepatocytes at 2 uM by LC-MS/MS analysis; assay type: ADME, cell-based, Canis lupus familiaris, Hepatocyte
Procedure, shortened: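 Hepatocytes (male CD-1 mouse, male SD rat, male beagle dog, male cynomolgus monkey, pooled human), final 1 μM compound and 1 million cells/mL, made by mixing 2 μM compound with 2 million cells/mL. Incubated at 37 °C in a CO2 incubator; sampled at 0, 15, 30, 60, 90 and 120 min. Quenched with methanol/ACN containing 0.1% formic acid. Parent remaining measured by LC-MS/MS.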

CC(=O)NC[C@@H]1OC(=O)N2c3cc(F)c(N4CCSCC4)cc3OC[C@@H]12
Activity [1]: Non-Toxic | Activity [2]: Non-Toxic | Activity [3]: Non-Toxic | Activity [4]: 124 g/L | Papp at 1 h, 50 µM [5]: 67.6 ×10⁻⁶ cm/s | Activity [6]: 7.5 fL | Activity [7]: Non-Toxic | Activity [8]: 3.15% | Activity [9]: 4.2 10^9/L | Activity [10]: Non-Toxic | IC50 (Cytochrome P450 1A2): > 50 µM | Activity [11]: 2.93% | Activity [12]: Non-Toxic | Activity [13]: 1094 10^9/L | Activity [14]: 7.4 fL | Activity [15]: 80.7% | Activity [16]: 2.97% | Activity [17]: Non-Toxic | Activity [18]: 58.5 fL | IC50 (Cytochrome P450 2D6): > 50 µM | Activity [19]: 44.5% | Activity [20]: Non-Toxic | half-life at 2 µM [21]: 1.13 h
